Results from ChEMBL document CHEMBL1671655, “Anidulafungin is fungicidal and exerts a variety of postantifungal effects against Candida albicans, C. glabrata, C. parapsilosis, and C. krusei isolates” (2009).
In brackets after ≈: the same amount, converted by molar mass. Activity calls are given as the source filed them. No cut-off for these calls is given here. Starred links: 1 amine or outer side, 2 acyl side, 3 side chain; linkers in the order of their positions; H or OH if unused. Positions of bridges follow the written chain, without caps; N, C: chain ends. Non-standard residues stand in square brackets, D forms with d. Residues, ends and D or L forms follow the SMILES beside them. *: point of attachment. pTerphenylCO(4''-OnC5H11) = CCCCCOc1ccc(-c2ccc(-c3ccc(C(=O)*)cc3)cc2)cc1; Orn(4R-OH,5R-OH) = O=C([C@H](C[C@@H](O)[C@@H](O)N[*:3])N[*:1])[*:2]; hTyr(3S-OH,4S-OH) = N[C@H](C(=O)O)[C@H](O)[C@@H](O)c1ccc(O)cc1; Pro(3S-OH,4S-Me) = C[C@H]1CN[C@H](C(=O)O)[C@H]1O; Hyp = O=C(O)[C@@H]1C[C@@H](O)CN1

Key:
[1] = test system: Candida parapsilosis; test: Fungicidal activity against Candida parapsilosis isolate S assessed as log reduction in bacterial count at 16 times MIC after 48 hrs by time-kill analysis; format: functional; conditions: Lodderomyces parapsilosis
In short: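 Isolates subcultured twice on SDA, then suspended to 0.5 McFarland and diluted into RPMI 1640 (MOPS, pH 7.0) with or without anidulafungin, giving about 1 x 10^5 to 5 x 10^5 CFU/ml. Tubes were shaken at 35°C. Samples were taken at 0, 2, 4, 8, 12, 24 and 48 h, serially diluted 10-fold, plated on SDA, and CFU counted after 48 h at 35°C. Each isolate was run twice; mean values.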

[2] = test system: Pichia kudriavzevii; test: Fungicidal activity against Candida krusei isolate ATCC 6258 assessed as log reduction in bacterial count at 16 times MIC after 48 hrs by time-kill analysis; format: functional; conditions: isolate ATCC 6258, 48 h
In short: (§1)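 Isolates subcultured twice on SDA, suspended to 0.5 McFarland, giving ~1 x 10^5 to 5 x 10^5 CFU/ml in MOPS-buffered RPMI 1640 (pH 7.0) with or without drug at multiples of MIC (MIC by CLSI M27-A3). Tubes shaken at 35°C with continuous drug. Sampled at 0–48 h, diluted 10-fold and plated on SDA; CFU counted after 48 h at 35°C. Run twice per isolate; means.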

[3] = test system: Pichia kudriavzevii; test: Fungicidal activity against Candida krusei isolate ATCC 6258 assessed as log reduction in bacterial count at MIC after 48 hrs by time-kill analysis; format: functional; conditions: isolate ATCC 6258, 48 h; in short: as §1
[4] = test system: Pichia kudriavzevii; test: Fungicidal activity against Candida krusei isolate 1 assessed as log reduction in bacterial count at 16 times MIC after 48 hrs by time-kill analysis; format: functional; conditions: isolate 1, 48 h; in short: as §1
[5] = test system: Candida albicans; test: Fungicidal activity against Candida albicans isolate S assessed as log reduction in bacterial count at 16 times MIC after drug exposure for 1 hr followed by washout measured after 48 hrs in the absence of drug by PAFE study; format: functional
In short: (§2)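 Starting inoculum ~1 x 10^5 to 5 x 10^5 CFU/ml in MOPS-buffered RPMI 1640 (pH 7.0) with drug at multiples of the CLSI M27-A3 MIC. After 1 h at 35°C, cells washed and centrifuged three times at 1,400 x g for 10 min, then resuspended in warm drug-free RPMI. Shaken at 35°C and plated on SDA at 0–48 h; CFU counted after 48 h. Run twice per isolate; means.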

[6] = test system: Candida albicans; test: Fungicidal activity against Candida albicans isolate 1 assessed as log reduction in bacterial count at 16 times MIC after drug exposure for 1 hr followed by washout measured after 48 hrs in the absence of drug by PAFE study; format: functional; in short: as §2
[7] = test system: Candida parapsilosis; test: Fungicidal activity against Candida parapsilosis isolate 1 assessed as log reduction in bacterial count at MIC after drug exposure for 1 hr followed by washout measured after 48 hrs in the absence of drug by PAFE study; format: functional; conditions: Lodderomyces parapsilosis
In short: (§3)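 Inoculum about 1 x 10^5 to 5 x 10^5 CFU/ml in RPMI 1640 (MOPS, pH 7.0) with drug, shaken at 35°C for 1 h. Cells were then washed and centrifuged at 1,400 x g for 10 min (3 cycles) and resuspended in warm drug-free RPMI. Samples plated on SDA at 0, 2, 4, 8, 12, 24 and 48 h; CFU counted after 48 h at 35°C. Run twice per isolate; means.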

[8] = test system: Candida parapsilosis; test: Fungicidal activity against Candida parapsilosis isolate S assessed as log reduction in bacterial count at 4 times MIC after drug exposure for 1 hr followed by washout measured after 48 hrs in the absence of drug by PAFE study; format: functional; conditions: Lodderomyces parapsilosis; in short: as §3
[9] = test system: Candida tropicalis; test: Antifungal activity against Candida tropicalis by NCCLS M27A broth microdilution method; format: functional
[10] = test system: Nakaseomyces glabratus; test: Antifungal activity against Candida glabrata isolate 1 by CLSI M27-A3 broth microdilution method; format: functional
In short: (§4)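 CLSI M27-A3 broth microdilution in RPMI 1640 buffered to pH 7.0 with MOPS. Starting inoculum 0.5 x 10^3 to 2.5 x 10^3 cells/ml, incubated at 35°C. MIC read as the lowest concentration giving >50% growth reduction versus control. Each isolate tested on at least three occasions.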

[11] = test system: Nakaseomyces glabratus; test: Antifungal activity against Candida glabrata isolate 3 by CLSI M27-A3 broth microdilution method; format: functional; in short: as §4
[12] = test system: Pichia kudriavzevii; test: Antifungal activity against Candida krusei isolate 1 by CLSI M27-A3 broth microdilution method; format: functional; in short: as §4
[13] = test system: Candida parapsilosis; test: Antifungal activity against Candida parapsilosis isolate 1 assessed as time period for bacterial growth inhibition at 16 times MIC after 1 hr drug exposure; format: functional
In short: (§5)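 Inoculum of about 1 x 10^5 to 5 x 10^5 CFU/ml in MOPS-buffered RPMI (pH 7.0), shaken at 35°C and exposed to drug for 1 h. Cells then washed and centrifuged three times and resuspended in drug-free warm RPMI. Samples plated on SDA at 0, 2, 4, 8, 12, 24 and 48 h, with CFU counted after 48 h at 35°C. Run twice per isolate; values are means.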

[14] = test system: Pichia kudriavzevii; test: Antifungal activity against Candida krusei isolate ATCC 6258 assessed as time period for bacterial growth inhibition at 16 times MIC after 1 hr drug exposure; format: functional; in short: as §5
[15] = test system: Candida albicans; test: Increase in susceptibility to SDS in Candida albicans isolate 1 assessed as cell wall damage at MIC after 1 hr relative to control; format: functional, organism-based
In short: (§6)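 Cells recovered 8 h after a 1-h drug exposure were grown in YPD with 1% glucose to exponential phase and adjusted to OD599 0.1. Undiluted culture and 10-fold serial dilutions were spotted onto YPD plates containing SDS (0.01 to 0.04%), then incubated 72 h at 30°C. Growth compared with unexposed control cells; triplicate.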

[16] = test system: Candida parapsilosis; test: Increase in susceptibility to SDS in Candida parapsilosis isolate A assessed as cell wall damage at MIC after 1 hr relative to control; format: functional, organism-based; in short: as §6
[17] = test system: Candida albicans; test: Increase in susceptibility to SDS in Candida albicans ATCC 90028 assessed as cell wall damage at 16 times MIC after 1 hr relative to control; format: functional, organism-based; in short: as §6
[18] = test system: Pichia kudriavzevii; test: Increase in susceptibility to SDS in Candida krusei isolate ATCC 6258 assessed as cell wall damage at 16 times MIC after 1 hr relative to control; format: functional, organism-based; in short: as §6
[19] = test system: Candida albicans; test: Increase in susceptibility to calcofluor white in Candida albicans ATCC 90028 assessed as cell wall damage at MIC after 1 hr relative to control; format: functional, organism-based
In short: (§7)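 Cells recovered 8 h after a 1-h drug exposure were grown to exponential phase in YPD with 1% glucose and adjusted to OD599 0.1. Undiluted and 10-fold serially diluted cultures were spotted onto YPD plates containing calcofluor white, then incubated at 30°C for 72 h. Growth compared with no-drug control cells; triplicate.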

[20] = test system: Nakaseomyces glabratus; test: Increase in susceptibility to calcofluor white in Candida glabrata isolate 1 assessed as cell wall damage at MIC after 1 hr relative to control; format: functional, organism-based; in short: as §7
[21] = test system: Candida albicans; test: Antifungal activity against Candida albicans isolate 1 assessed as cell wall damage at MIC by Transmission electron microscopy; format: functional, organism-based
In short: (§8)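 Cells recovered 8 h after a 1-h drug exposure were grown on SDA for 24 h at 35°C. Colonies fixed at 4°C in 0.1 M cacodylate (pH 7.2) with 2% glutaraldehyde and 2% paraformaldehyde, ethanol-dehydrated and embedded in Lowicryl K4M. Thin sections examined by transmission EM.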

[22] = test system: Nakaseomyces glabratus; test: Antifungal activity against Candida glabrata isolate 1 assessed as cell wall damage at 4 times MIC by Transmission electron microscopy; format: functional, organism-based; in short: as §8

SMILES: CCCCCOc1ccc(-c2ccc(-c3ccc(C(=O)N[C@H]4C[C@@H](O)[C@@H](O)NC(=O)[C@@H]5[C@@H](O)[C@@H](C)CN5C(=O)[C@H]([C@@H](C)O)NC(=O)[C@H]([C@H](O)[C@@H](O)c5ccc(O)cc5)NC(=O)[C@@H]5C[C@@H](O)CN5C(=O)[C@H]([C@@H](C)O)NC4=O)cc3)cc2)cc1 [ANIDULAFUNGIN] ({pTerphenylCO(4''-OnC5H11)}-[Orn(4R-OH,5R-OH)]T[Hyp][hTyr(3S-OH,4S-OH)]T[Pro(3S-OH,4S-Me)]; lactam 1-C)
- log reduction [1]: 3.11 log CFU/ml
- log reduction [2]: 3.2 log CFU/ml
- log reduction [3]: 2.21 log CFU/ml
- log reduction [4]: 3 log CFU/ml
- log reduction [5]: 2.52 log CFU/ml
- log reduction [6]: 2.64
- log reduction [7]: 0.81
- log reduction [8]: 2.17
- MIC90 [9]: 0.06 µg/mL (≈ 0.0526 µM)
- MIC [10]: 0.06 µg/mL (≈ 0.0526 µM)
- MIC [11]: 0.03 µg/mL (≈ 0.0263 µM)
- MIC [12]: 0.03 µg/mL (≈ 0.0263 µM)
- Time [13]: 8 h
- Time [14]: 8 h
- Activity [15]: Active
- Activity [16]: Active
- Activity [17]: Active
- Activity [18]: Active
- Activity [19]: Active
- Activity [20]: Active
- Activity [21]: Active
- Activity [22]: Active
